Five compounds from ChEMBL document CHEMBL2057188, “Hybridizing ability and nuclease resistance profile of backbone modified cationic phosphorothioate oligonucleotides” (Bioorg Med Chem, 2012) can be followed below.

This series can be described thus: Stability in presence of Crotalus admanteus venom phosphodiesterase assessed as intact compound level at 5.5 uM in 50 mM Tris-Hcl buffer (pH 7.5) containing 10 mM MgCl2 incubated for 15 mins at 37 degC by HPLC. It counts as ADME. Conditions: pH 7.5, 0.25 h. In outline: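 12-mers are first trimmed from the 3′ end with the venom 3′-exonuclease to give 7-mer substrates, which are purified by RP-HPLC. These are then re-incubated with enzyme in 50 mM Tris-HCl pH 7.5 with 10 mM MgCl2 at 37 °C for 15 min. The enzyme is heat-inactivated at 90 °C for 5 min, and the fraction of intact ODN remaining is quantified by HPLC.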

`Cc1cn([C@H]2C[C@H](OP(=O)(O)O)[C@@H](CO[P@@](=O)(S)O[C@H]3C[C@H](n4cc(C)c(=O)[nH]c4=O)O[C@@H]3COP(=O)(O)O[C@H]3C[C@H](n4cc(C)c(=O)[nH]c4=O)O[C@@H]3COP(=O)(O)O[C@H]3C[C@H](n4cc(C)c(=O)[nH]c4=O)O[C@@H]3COP(=O)(O)O[C@H]3C[C@H](n4ccc(N)nc4=O)O[C@@H]3COP(=O)(O)O[C@H]3C[C@H](n4ccc(N)nc4=O)O[C@@H]3COP(=O)(O)O[C@H]3C[C@H](n4ccc(N)nc4=O)O[C@@H]3CO)O2)c(=O)[nH]c1=O`: the Stability entry is reported as “Stable”.
As for `Cc1cn([C@H]2C[C@H](OP(=O)(O)O)[C@@H](CO[P@@](=O)(O[C@H]3C[C@H](n4cc(C)c(=O)[nH]c4=O)O[C@@H]3COP(=O)(O)O[C@H]3C[C@H](n4cc(C)c(=O)[nH]c4=O)O[C@@H]3COP(=O)(O)O[C@H]3C[C@H](n4cc(C)c(=O)[nH]c4=O)O[C@@H]3COP(=O)(O)O[C@H]3C[C@H](n4ccc(N)nc4=O)O[C@@H]3COP(=O)(O)O[C@H]3C[C@H](n4ccc(N)nc4=O)O[C@@H]3COP(=O)(O)O[C@H]3C[C@H](n4ccc(N)nc4=O)O[C@@H]3CO)SCCN)O2)c(=O)[nH]c1=O`, the Stability entry is recorded as “Stable”.
The entry for `Cc1cn([C@H]2C[C@H](OP(=O)(O)O)[C@@H](CO[P@](=O)(S)O[C@H]3C[C@H](n4cc(C)c(=O)[nH]c4=O)O[C@@H]3COP(=O)(O)O[C@H]3C[C@H](n4cc(C)c(=O)[nH]c4=O)O[C@@H]3COP(=O)(O)O[C@H]3C[C@H](n4cc(C)c(=O)[nH]c4=O)O[C@@H]3COP(=O)(O)O[C@H]3C[C@H](n4ccc(N)nc4=O)O[C@@H]3COP(=O)(O)O[C@H]3C[C@H](n4ccc(N)nc4=O)O[C@@H]3COP(=O)(O)O[C@H]3C[C@H](n4ccc(N)nc4=O)O[C@@H]3CO)O2)c(=O)[nH]c1=O` is “Stable”.
For `Cc1cn([C@H]2C[C@H](OP(=O)(O)O)[C@@H](CO[P@](=O)(O[C@H]3C[C@H](n4cc(C)c(=O)[nH]c4=O)O[C@@H]3COP(=O)(O)O[C@H]3C[C@H](n4cc(C)c(=O)[nH]c4=O)O[C@@H]3COP(=O)(O)O[C@H]3C[C@H](n4cc(C)c(=O)[nH]c4=O)O[C@@H]3COP(=O)(O)O[C@H]3C[C@H](n4ccc(N)nc4=O)O[C@@H]3COP(=O)(O)O[C@H]3C[C@H](n4ccc(N)nc4=O)O[C@@H]3COP(=O)(O)O[C@H]3C[C@H](n4ccc(N)nc4=O)O[C@@H]3CO)SCCN)O2)c(=O)[nH]c1=O`, the Stability entry is recorded as “Stable”.
In the case of `Cc1cn([C@H]2C[C@H](OP(=O)(O)O)[C@@H](CO[P@](=O)(O[C@H]3C[C@H](n4cc(C)c(=O)[nH]c4=O)O[C@@H]3COP(=O)(O)O[C@H]3C[C@H](n4cc(C)c(=O)[nH]c4=O)O[C@@H]3COP(=O)(O)O[C@H]3C[C@H](n4cc(C)c(=O)[nH]c4=O)O[C@@H]3COP(=O)(O)O[C@H]3C[C@H](n4ccc(N)nc4=O)O[C@@H]3COP(=O)(O)O[C@H]3C[C@H](n4ccc(N)nc4=O)O[C@@H]3COP(=O)(O)O[C@H]3C[C@H](n4ccc(N)nc4=O)O[C@@H]3CO)SCCCCCCN)O2)c(=O)[nH]c1=O`, the Stability result was “Stable”.
